The source of these data is ChEMBL document CHEMBL1938389, “Jadomycins derived from the assimilation and incorporation of norvaline and norleucine” (J Nat Prod, 2011).

Calls of active or inactive are those of the source. No cut-off for these calls is given here.

The test system of one assay is Pseudomonas aeruginosa. Nature of the assay: Antimicrobial activity against Pseudomonas aeruginosa H187 by CLSI method. In kind it is functional, organism-based. The method, boiled down: (§1)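 Broth MIC determination following Clinical and Laboratory Standards Institute methods. Panel: Gram-positive S. aureus C622, MRSA C623, S. epidermidis C960, B. subtilis C971, E. faecalis C625; Gram-negative S. enterica Typhimurium C587, E. coli C498, P. aeruginosa H187. Activity read as minimum inhibitory concentration.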

The next assay has as its system Salmonella typhimurium. Description: Antimicrobial activity against Salmonella enterica Typhimurium C587 by CLSI method. The format is functional, organism-based. The note with it: Salmonella enterica subsp. enterica serovar Typhimurium. The method, boiled down:
as §1

Assay [1] deals with Staphylococcus epidermidis. Nature of the assay: Antimicrobial activity against Staphylococcus epidermidis C960 by CLSI method. In kind it is functional. The procedure, abridged:
as §1

Assay [2] concerns Nucleic Acid. Description: Binding affinity to Escherichia coli pUC19 DNA assessed as relaxation of supercoiled DNA at 100 uM by agarose gel electrophoresis. In kind it is nucleic-acid assay. The method, boiled down: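 DNA in 10 mM Tris-Cl pH 8.5, diluted into Tris pH 7.4 (final 5 mM) and NaCl (final 50 mM). Jadomycin added without copper; volume 20 μL; 2 h at 37 °C. Quenched with loading buffer, electrophoresed on 1% agarose containing ethidium bromide (0.75 μg mL−1), 30 min at 8 V cm−1 in 1× TAE. UV visualization.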

A short description of assay [3]: Cytotoxicity against human NCI60 cells. The format is functional. The procedure, abridged: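 NCI 60-cell-line screen covering leukemia, NSCLC, colon, CNS, melanoma, ovarian, renal, prostate and breast lines. Five doses spanning 5 log10, top concentration 32 μM. Percent growth and mean optical density measured per NCI protocol. OD plotted against concentration to give GI50, TGI and LC50, reported as median (range) over up to 59 lines.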

The next assay deals with Escherichia coli. Description: Antimicrobial activity against Escherichia coli C498 by CLSI method. The format is functional, organism-based. The method, boiled down: as §1
The subject of the next assay is Staphylococcus aureus. Nature of the assay: Antimicrobial activity against methicillin-resistant Staphylococcus aureus isolate C623 by CLSI method. The format is functional.
Assay [4] concerns Nucleic Acid. Nature of the assay: Binding affinity to Escherichia coli pUC19 DNA assessed as relaxation of supercoiled DNA at 0.1 to 100 uM by agarose gel electrophoresis in presence of Cu ions. The format is nucleic-acid assay. The procedure, abridged: (§2)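 DNA supplied in 10 mM Tris-Cl pH 8.5, diluted into Tris pH 7.4 (final 5 mM) plus NaCl (final 50 mM). Jadomycins premixed 1:1 with Cu(OAc)2 added; final volume 20 μL. Incubated 2 h at 37 °C, quenched with loading buffer, run on 1% agarose with ethidium bromide (0.75 μg mL−1), 30 min at 8 V cm−1 in 1× TAE. Bands visualized by UV transillumination.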

Assay [5] concerns Nucleic Acid. Nature of the assay: Binding affinity to Escherichia coli pUC19 DNA assessed as relaxation of supercoiled DNA by agarose gel electrophoresis in presence of Cu ions. The format is nucleic-acid assay. The procedure, abridged:
as §2

Consider `CCC[C@@H]1C(=O)OC2c3cc(C)cc(O)c3C3=C(C(=O)c4c(O[C@H]5C[C@@H](O)[C@@H](O)[C@H](C)O5)cccc4C3=O)N21` (mixture of isomers), for which the result with Pseudomonas aeruginosa, in the assay on Salmonella typhimurium, in the assay on Nucleic Acid [2] and in the assay on Escherichia coli was inactive. In addition, the MIC in [1] is 4 µg/mL; with Staphylococcus aureus, 32 µg/mL. The compound also had a GI50 in [3] of 4.9 µM. This compound returned an LC50 in assay [3] of 19 µM. In assay [3], this compound came in with a TGI of 10 µM. Besides, in the assay with Nucleic Acid [4], the Activity entry was “Dose-dependent effect”. In addition, the EC50 in the assay on Nucleic Acid [5] came to 86 µM.
For the compound `CCCC[C@@H]1C(=O)OC2c3cc(C)cc(O)c3C3=C(C(=O)c4c(O[C@H]5C[C@@H](O)[C@@H](O)[C@H](C)O5)cccc4C3=O)N21` (mixture of isomers), the result in the assay with Pseudomonas aeruginosa, with Salmonella typhimurium, in the assay with Nucleic Acid [2] and in the assay on Escherichia coli was inactive. The MIC in assay [1] was determined as 4 µg/mL; against Staphylococcus aureus, 32 µg/mL. Further, in assay [3], it took 4.2 µM to inhibit growth by half (GI50). Besides, the LC50 in assay [3] stood at 18 µM. Besides, the TGI in assay [3] is 8.7 µM. Besides, in the assay with Nucleic Acid [4], the Activity result is “Dose-dependent effect”. Moreover, in the assay on Nucleic Acid [5], the EC50 was 144 µM.

The MIC is the lowest concentration found to suppress growth. Low values mean a more susceptible organism, high ones a less susceptible organism. What is called GI50 is the concentration that inhibits growth by half. A higher GI50 goes with less potent growth inhibition. By LC50 is commonly meant the concentration lethal to half of the exposed cells or organisms. A higher LC50 goes with lower toxicity. What is called TGI is the concentration at which net growth stops. Higher therefore signals less potent growth arrest. A word on the EC50: it is the midpoint of the concentration-response curve.
